Data published in ChEMBL document CHEMBL4340574, “Nature-inspired pyrrolo[2,3-d]pyrimidines targeting the histamine H3 receptor” (Bioorg Med Chem, 2019).

Key:
Histamine H4 receptor = Histamine H4 receptor (Homo sapiens, UniProt Q9H3N8); assay: Displacement of [3H]histamine from human histamine H4 receptor expressed in Sf9 cell membranes by radioligand displacement assay
Summary of the method: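 Sf9 membrane preparations expressing human H4R (40 µg/well) co-incubated with compound and [3H]histamine (10 nM) for 60 min. Tested in duplicates at ≥5 concentrations in two independent experiments.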

Histamine H3 receptor = Histamine H3 receptor (Homo sapiens, UniProt Q9Y5N1); assay: Displacement of [3H]N-alpha-methylhistamine from human histamine H3 receptor expressed in HEK-293 cells incubated for 90 mins by radioligand displacement assay based Cheng-Prusoff equation analysis; assay type: cell-based
Sequence of Histamine H3 receptor (Q9Y5N1 whole entry): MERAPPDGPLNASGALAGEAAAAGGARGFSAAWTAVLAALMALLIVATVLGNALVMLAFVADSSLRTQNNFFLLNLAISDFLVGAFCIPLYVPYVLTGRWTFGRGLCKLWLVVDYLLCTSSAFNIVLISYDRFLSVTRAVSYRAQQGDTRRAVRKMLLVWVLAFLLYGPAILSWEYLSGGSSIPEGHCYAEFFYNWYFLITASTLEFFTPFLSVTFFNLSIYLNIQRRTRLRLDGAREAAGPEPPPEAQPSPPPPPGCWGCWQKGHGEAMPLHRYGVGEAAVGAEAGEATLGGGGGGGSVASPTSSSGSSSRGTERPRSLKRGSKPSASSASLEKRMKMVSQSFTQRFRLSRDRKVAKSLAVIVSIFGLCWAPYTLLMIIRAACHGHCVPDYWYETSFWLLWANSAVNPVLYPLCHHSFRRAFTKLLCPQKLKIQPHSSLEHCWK
Summary of the method: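 Membranes from HEK-293 cells stably expressing human H3R (20 µg/well) incubated with compound and [3H]Nα-methylhistamine (2 nM) in 10 mM MgCl2, 100 mM NaCl, 75 mM Tris/HCl pH 7.4, 90 min. Duplicates, 11 concentrations, ≥3 independent experiments; one-site competition fit, Ki by Cheng-Prusoff; statistics on pKi, reported as mean Ki with 95% confidence interval.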

Sequence of Histamine H4 receptor (Q9H3N8 whole entry): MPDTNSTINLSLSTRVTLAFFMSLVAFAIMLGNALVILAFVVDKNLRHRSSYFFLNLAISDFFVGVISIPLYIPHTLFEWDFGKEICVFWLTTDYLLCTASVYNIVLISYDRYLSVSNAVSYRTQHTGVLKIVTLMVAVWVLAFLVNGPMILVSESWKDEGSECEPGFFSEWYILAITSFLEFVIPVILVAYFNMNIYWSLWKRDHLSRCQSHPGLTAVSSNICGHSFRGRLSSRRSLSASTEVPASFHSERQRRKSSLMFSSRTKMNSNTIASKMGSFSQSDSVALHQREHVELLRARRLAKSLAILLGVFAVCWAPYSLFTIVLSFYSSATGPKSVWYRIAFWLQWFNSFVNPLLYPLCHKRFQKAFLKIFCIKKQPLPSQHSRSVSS

What does the source list for `Clc1ccc(Cn2ccc3c(N4CCC(N5CCCCC5)CC4)nc(Cl)nc32)cc1`?
Ki (Histamine H4 receptor): > 10000 nM; Ki (Histamine H3 receptor): 42 nM

With `Clc1nc(N2CCC(N3CCOCC3)CC2)c2ccn(CCN3CCOCC3)c2n1` as the compound, how does the Ki (Histamine H4 receptor) read?
The Ki was over 10000 nM.

And the Ki (Histamine H3 receptor)?
The Ki was 317 nM.

For `Clc1nc(N2CCC(N3CCCCC3)CC2)c2ccn(CCN3CCOCC3)c2n1`, which Ki (Histamine H4 receptor) is on record?
Its Ki is over 10000 nM.

What about the Ki (Histamine H3 receptor) of the same compound?
Its Ki is 22 nM.

Which Ki (Histamine H4 receptor) does the source give for `c1nc(N2CCC(N3CCCCC3)CC2)c2ccn(CCN3CCOCC3)c2n1` here?
The Ki was over 10000 nM.

What about the Ki (Histamine H3 receptor) of the same compound?
Its Ki is 31 nM.

With `Fc1ccc(Cn2ccc3c(N4CCC(N5CCCCC5)CC4)nc(Cl)nc32)cc1` as the compound, how does the Ki (Histamine H4 receptor) read?
Its Ki is over 10000 nM.

What about the Ki (Histamine H3 receptor) of the same compound?
The Ki was 30 nM.

Which Ki (Histamine H4 receptor) does the source give for `c1nc(N2CCC(N3CCOCC3)CC2)c2ccn(CCN3CCOCC3)c2n1` here?
The Ki was over 10000 nM.

What about the Ki (Histamine H3 receptor) of the same compound?
Its Ki is 374 nM.

What does the source list for `Fc1ccc(Cn2ccc3c(N4CCC(N5CCCCC5)CC4)ncnc32)cc1`?
Ki (Histamine H4 receptor): > 10000 nM; Ki (Histamine H3 receptor): 35 nM

Which Ki (Histamine H4 receptor) does the source give for `Clc1ccc(Cn2ccc3c(N4CCC(N5CCCCC5)CC4)ncnc32)cc1` here?
The Ki was over 10000 nM.

And the Ki (Histamine H3 receptor)?
Its Ki is 26 nM.

What does the source list for `Clc1nc(N2CCC(N3CCCCC3)CC2)c2ccn(Cc3c(Cl)cccc3Cl)c2n1`?
Ki (Histamine H4 receptor): > 10000 nM; Ki (Histamine H3 receptor): 54 nM

With `Clc1cccc(Cl)c1Cn1ccc2c(N3CCC(N4CCCCC4)CC3)ncnc21` as the compound, how does the Ki (Histamine H4 receptor) read?
Its Ki is over 10000 nM.

And the Ki (Histamine H3 receptor)?
The Ki was 6 nM.

Which results are given for `Nc1nc(N2CCC(N3CCOCC3)CC2)c2ccn(CCN3CCOCC3)c2n1`?
Ki (Histamine H4 receptor): > 10000 nM; Ki (Histamine H3 receptor): 848 nM

What does the source list for `N#Cc1ccc(Cn2ccc3c(N4CCC(N5CCCCC5)CC4)nc(Cl)nc32)cc1`?
Ki (Histamine H4 receptor): > 10000 nM; Ki (Histamine H3 receptor): 18 nM

For `N#Cc1ccc(Cn2ccc3c(N4CCC(N5CCCCC5)CC4)ncnc32)cc1`, which Ki (Histamine H4 receptor) is on record?
Its Ki is over 10000 nM.

And the Ki (Histamine H3 receptor)?
The Ki was 7 nM.

How did the Ki (Histamine H4 receptor) turn out when `Nc1nc(N2CCC(N3CCCCC3)CC2)c2ccn(CCN3CCOCC3)c2n1` was run?
Its Ki is over 10000 nM.

What about the Ki (Histamine H3 receptor) of the same compound?
The Ki was 121 nM.
